Measured values gathered from unrelated publications.
Compare with care: the assays were run in different laboratories.

CCCCCCCCNC(C)C(O)c1ccc(SC(C)C)cc1 (stereo not shown)
haemolysis (haemolysis; human; 50 µM, 3 h): > 18%

CCCc1nc2c(C)cc(-c3nc4ccccc4n3C)cc2n1Cc1ccc(-c2ccccc2C(=O)O)cc1
CL/F (male Sprague-Dawley rat, plasma; oral, 8 mg/kg, single dose): 78 mL/min/kg

CO[C@H]1C[C@H](O[C@@H]2/C(C)=C/C[C@@H]3C[C@@H](C[C@]4(CC[C@H](C)[C@@H](C5CCCCC5)O4)O3)OC(=O)[C@@H]3C=C(C)/C(=N/O)[C@H]4OC/C(=C\C=C\[C@@H]2C)[C@]43O)O[C@@H](C)[C@@H]1O
haemolysis (haemolysis; human; 50 µM, 3 h): > 18%

CC(C)[C@@H]1NC(=O)[C@@H](CCCNC(=N)N)NC(=O)[C@H]([C@@H](C)O)NC(=O)[C@@H](C)NC(=O)[C@H](Cc2ccccc2)NC(=O)[C@@H](Cc2ccccc2)NC1=O
haemolysis (haemolysis; human; 100 µM): < 10%

C[C@]1(O)CCCN(c2nc(Nc3ccc(S(=O)(=O)N[C@H]4CC[C@H](CN5CCN(c6ccc(C7CCC(=O)NC7=O)cc6F)CC5)CC4)cc3F)ncc2C(F)(F)F)C1 (stereo partly shown)
clearance (rat, plasma; intravenous, 2 mg/kg): 12 mL/min/kg

CC(C)[C@@H]1NC(=O)[C@@H](CCCNC(=N)N)NC(=O)[C@H]([C@@H](C)O)NC(=O)[C@@H](CCCCN)NC(=O)[C@H](Cc2ccccc2)NC(=O)[C@@H](Cc2ccccc2)NC1=O
haemolysis (haemolysis; human; 100 µM): < 10%

C[C@]1(O)CCCN(c2nc(Nc3ccc(S(=O)(=O)N[C@@H]4CCN(CC5CCN(c6ccc(C7CCC(=O)NC7=O)cc6F)CC5)C[C@H]4F)cc3F)ncc2C(F)(F)F)C1 (stereo partly shown)
clearance (rat, plasma; intravenous, 2 mg/kg): 12 mL/min/kg

CC(C)[C@H](N)C(=O)N[C@H](Cc1ccccc1)C(=O)N[C@@H](Cc1ccccc1)C(=O)N[C@H](CCCN)C(=O)N[C@H](C(=O)N[C@H](CCCNC(=N)N)C(=O)O)[C@@H](C)O
haemolysis (haemolysis; human; 100 µM): < 10%

C[C@]1(O)CCCN(c2nc(Nc3ccc(S(=O)(=O)N[C@H]4CC[C@H](CN5CCN(c6ccc(C7CCC(=O)NC7=O)c(F)c6)CC5)CC4)cc3F)ncc2C(F)(F)F)C1 (stereo partly shown)
clearance (rat, plasma; intravenous, 2 mg/kg): 6 mL/min/kg

C[C@H]1Oc2cc(cnc2N)-c2c(nn(C)c2C#N)CN(C)C(=O)c2ccc(F)cc21
CL/F (male Sprague-Dawley rat, plasma; oral, 50 mg/kg, single dose): 16.7 mL/min/kg
